We go through 18 compounds from ChEMBL document CHEMBL1139243, “Synthesis and biological evaluation of a 2-aryl polyhydroxylated pyrrolidine alkaloid-based library” (Bioorg Med Chem, 2008).

A short description of test [1]: Inhibition of yeast alpha-glucosidase. Set-up: species or system Saccharomyces cerevisiae. Put shortly:
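Yeast α-glucosidase at 0.25–1 units per mL in 100 mM sodium phosphate, pH 6.8, room temperature. p-Nitrophenyl glycopyranoside substrate at twice Km, with Km 0.19 mM from a Michaelis–Menten fit. Initial velocities monitored at 405 nm. Compounds screened first at a single concentration; actives titrated lower to get IC50.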

The nature of test [2]: Inhibition of almond beta-glucosidase. The arrangement: species or system Prunus dulcis. Put shortly: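 β-Glucosidase at 0.25–1 units per mL in 100 mM sodium phosphate buffer, pH 6.8, room temperature. p-Nitrophenyl glycopyranoside substrate at twice its Michaelis–Menten Km. Initial hydrolysis rates read spectrophotometrically at 405 nm. Compounds screened first at one concentration; actives retested at lower levels for IC50.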

Test [3] in a line: Inhibition of Helix pomatia beta-mannosidase. Put shortly: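 β-Mannosidase at 0.25–1 units per mL in 100 mM sodium citrate, pH 6.4, room temperature. p-Nitrophenyl glycopyranoside substrate at twice its Michaelis–Menten Km. Initial velocities read at 405 nm. Compounds screened first at a single concentration; those active titrated lower for IC50.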
Test [4] in a line: Inhibition of Bacillus stearothermophilus alpha-glucosidase. Set-up: species or system Geobacillus stearothermophilus. Put shortly:
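Bacillus stearothermophilus α-glucosidase at 0.25–1 units per mL in 100 mM sodium phosphate, pH 6.8, room temperature. Substrate is p-nitrophenyl glycopyranoside at twice Km, with Km 1.5 mM from a Michaelis–Menten fit. Initial hydrolysis rates read at 405 nm. Compounds screened first at a single high concentration; active ones retested at lower concentrations for IC50.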

A short description of test [5]: Inhibition of yeast alpha-glucosidase by Lineweaver-Burke double reciprocal plot. Set-up: species or system Saccharomyces cerevisiae.

Where only a bound is given, the exact number is not on record here.

As for `COc1ccc(OC)c([C@@H]2[C@@H](O)[C@H](O)[C@@H](CO)N2C)c1`, the 50% inhibitory concentration (IC50) in test [1], in test [2], in test [3] and in test [4] was greater than 200 µM in each case.

Regarding `OC[C@H]1N[C@H](c2ccc(O)cc2)[C@@H](O)[C@@H]1O` [RADICAMINE B], the IC50 – broadly, the concentration that gives 50% inhibition – in test [1] was 24 µM; in test [2], greater than 200 µM; in test [3] it was greater than 200 µM; in test [4], 10 µM.

For the compound `COc1ccc([C@H]2N[C@H](CO)[C@@H](O)[C@@H]2O)cc1`, the IC50 in test [1] amounted to 0.5 µM; in test [2], 122 µM; in test [3], 21 µM; in test [4], 8.8 µM.

For the compound `COc1ccc([C@@H]2N[C@@H](CO)[C@H](O)[C@H]2O)cc1`, the IC50 in test [1] is 21 µM; in test [2] it was greater than 200 µM; in test [3], greater than 200 µM; in test [4], greater than 200 µM.

For `COc1ccc([C@@H]2N[C@@H](CO)[C@H](O)[C@H]2O)cc1OC`, the 50% inhibitory concentration (IC50) in test [1] was 6 µM; in test [2], greater than 200 µM; in test [3], greater than 200 µM; in test [4], greater than 200 µM.

On to `COc1ccc([C@H]2[C@H](O)[C@@H](O)[C@H](CO)N2C)cc1`, for which the concentration for half-maximal inhibition (IC50) in test [1], in test [2], in test [3] and in test [4] was greater than 200 µM in each case.

Regarding `COc1ccc([C@H]2N[C@H](CO)[C@@H](O)[C@@H]2O)cc1OC`, the IC50 in test [1] is 1.1 µM; in test [2], 34 µM; in test [3] it was 52 µM; in test [4], 1.8 µM. The inhibition constant Ki (usually a dissociation constant, usually derived from enzyme kinetics or from competition with a known ligand) in test [5] is 0.7 µM.

Consider `COc1ccc([C@@H]2[C@@H](O)[C@H](O)[C@@H](CO)N2C)cc1O`, for which the 50% inhibitory concentration (IC50) in test [1] is 28 µM; in test [2] it was greater than 200 µM; in test [3], 184 µM; in test [4], greater than 200 µM.

As for `COc1ccc([C@H]2N[C@H](CO)[C@@H](O)[C@@H]2O)c(OC)c1`, the 50% inhibitory concentration (IC50) in test [1] turned out to be 7.8 µM; in test [2], 96 µM; in test [3], 172 µM; in test [4], 8.4 µM.

Regarding `COc1ccc([C@@H]2[C@@H](O)[C@H](O)[C@@H](CO)N2C)cc1`, the IC50 in test [1] is 38 µM; in test [2] it was greater than 200 µM; in test [3] it was 61 µM; in test [4], 9.2 µM.

`COc1ccc([C@@H]2[C@@H](O)[C@H](O)[C@@H](CO)N2C)cc1OC`: the half-maximal inhibitory concentration (IC50) is 72 µM in test [1], greater than 200 µM in test [2], greater than 200 µM in test [3] and 24 µM in test [4].

Consider `CCCCN1[C@H](CO)[C@@H](O)[C@H](O)[C@H]1c1ccc(OC)c(O)c1`, for which the IC50 in test [1], in test [2], in test [3] and in test [4] was greater than 200 µM in each case.

For the compound `COc1ccc([C@@H]2N[C@@H](CO)[C@H](O)[C@H]2O)cc1O` [L-RADICAMINE A], the IC50 was greater than 200 µM in test [1], greater than 200 µM in test [2], 113 µM in test [3] and greater than 200 µM in test [4].

Take `COc1cccc([C@H]2N[C@H](CO)[C@@H](O)[C@@H]2O)c1`: the IC50 in test [1] was determined as 2.4 µM; in test [4], 31 µM.

With `COc1ccc([C@H]2N[C@H](CO)[C@@H](O)[C@@H]2O)cc1O` [RADICAMINE A], the IC50 is 4.2 µM in test [1], greater than 200 µM in test [2], 66 µM in test [3] and 12 µM in test [4].

`COc1ccc(OC)c([C@H]2N[C@H](CO)[C@@H](O)[C@@H]2O)c1`: the IC50 in test [1] is 2.6 µM; in test [2], 169 µM; in test [3], greater than 200 µM; in test [4] it was 4 µM.

With `OC[C@H]1N[C@H](c2ccccc2)[C@@H](O)[C@@H]1O`, the IC50 was found to be 10 µM in test [1], 197 µM in test [2], 93 µM in test [3] and 36 µM in test [4].

For `COc1ccc([C@@H]2[C@@H](O)[C@H](O)[C@@H](CO)N2C)c(OC)c1`, the 50% inhibitory concentration (IC50) in test [1] is greater than 200 µM; in test [2] it was greater than 200 µM; in test [3] it was 86 µM; in test [4] it was greater than 200 µM.
